From PubChem BioAssay
These entries were drawn from the full list.
Apaf1 activ = activators of human Apaf-1 apoptosome, primary screen, biochemical, DEVD-Rh110 fluorescence, uHTS; Apoptotic protease-activating factor 1 (Homo sapiens), O14727; Apaf-1 apoptosome caspase-3 activation; active compounds read low; activity change, negative = activation, % at 20 µM; actives 0.31% (n = 330,000); AID 489031, 2010;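 active means activity change at or below -40% at 20 µM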
Target sequence (O14727 whole entry, looked up): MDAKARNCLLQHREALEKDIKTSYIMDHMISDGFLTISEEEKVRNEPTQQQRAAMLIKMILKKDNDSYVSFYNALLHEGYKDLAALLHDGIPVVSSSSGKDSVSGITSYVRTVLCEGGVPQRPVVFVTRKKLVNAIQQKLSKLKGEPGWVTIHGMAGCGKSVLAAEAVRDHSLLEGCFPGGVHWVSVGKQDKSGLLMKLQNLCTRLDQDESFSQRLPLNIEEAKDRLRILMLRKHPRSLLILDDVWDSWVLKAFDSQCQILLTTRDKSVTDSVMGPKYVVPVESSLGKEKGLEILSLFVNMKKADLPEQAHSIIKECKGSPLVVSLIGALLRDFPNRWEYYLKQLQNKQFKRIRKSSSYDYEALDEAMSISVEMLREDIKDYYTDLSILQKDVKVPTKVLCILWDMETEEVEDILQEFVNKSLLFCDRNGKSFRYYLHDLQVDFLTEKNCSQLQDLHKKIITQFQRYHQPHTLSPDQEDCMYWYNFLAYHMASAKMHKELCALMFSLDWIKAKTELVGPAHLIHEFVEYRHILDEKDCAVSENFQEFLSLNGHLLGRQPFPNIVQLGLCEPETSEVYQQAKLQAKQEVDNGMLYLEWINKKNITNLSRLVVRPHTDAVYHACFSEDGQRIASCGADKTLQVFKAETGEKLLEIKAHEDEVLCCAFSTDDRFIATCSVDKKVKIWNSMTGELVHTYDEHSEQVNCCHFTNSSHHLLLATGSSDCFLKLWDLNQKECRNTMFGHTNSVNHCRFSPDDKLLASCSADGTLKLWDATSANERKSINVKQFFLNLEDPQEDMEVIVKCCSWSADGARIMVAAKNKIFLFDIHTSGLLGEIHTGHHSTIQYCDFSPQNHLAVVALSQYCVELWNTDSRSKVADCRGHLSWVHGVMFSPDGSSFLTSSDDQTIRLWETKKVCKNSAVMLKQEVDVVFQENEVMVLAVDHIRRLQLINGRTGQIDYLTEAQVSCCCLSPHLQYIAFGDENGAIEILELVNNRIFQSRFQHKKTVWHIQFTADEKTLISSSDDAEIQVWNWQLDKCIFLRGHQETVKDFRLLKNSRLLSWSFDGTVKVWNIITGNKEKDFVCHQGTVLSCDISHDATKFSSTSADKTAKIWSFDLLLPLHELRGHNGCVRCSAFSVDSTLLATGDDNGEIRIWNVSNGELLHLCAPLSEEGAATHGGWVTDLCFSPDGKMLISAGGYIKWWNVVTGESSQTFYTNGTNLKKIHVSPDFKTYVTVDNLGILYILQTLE
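Material: biochemical Apaf-1 apoptosome reconstitution; Medium: 20 mM HEPES buffer, pH 7.5, containing CHAPS and BSA; Reagent: dATP, cytochrome c, and (Z-DEVD)2-Rh110 caspase-3 substrate; Times: 30 min preincubation, 50 min reaction, room temperature; Signal: Rh110 fluorescence, excitation 480 nm, emission 540 nm; Measure: Caspase-3 activity via Apaf-1.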
Rh110 act interf = Rh110 fluorescence interference by putative Apaf-1 activators, confirmation, artefact control for Apaf-1 activator project, biochemical, 20 µM. shares compounds with Apaf1 activ. quenched caspase reaction, Ex480/Em540. fluorescence interference (activity change), % at 20 µM, hits read low. 980 tested, under 10 active. AID 504616, 2011;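 active means mean activity change at or below -40% when tested at 20 µM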
Apaf-1 act conf2 = Apaf-1 activators, single-dose retest, confirmation, biochemical, fluorescence, DEVD-Rh110, 20 µM; shares compounds with Apaf1 activ; reconstituted apoptosome caspase-3 activity; active compounds read low; activity change, negative = activation, % at 20 µM; actives 5% (n = 980);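 active means mean activity change at or below -40%, meaning activation of 40% or more, at 20 µM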
Active calls of the source: *; · = not tested or not shown.

SMILES	Apaf1 activ	Rh110 act interf	Apaf-1 act conf2
CCCCc1c(C)c(C#N)c2[nH]c3ccccc3n2c1=O	45	·	·
O=C(NCCCO)C(=O)NCc1ccncc1	-63*	-80*	10
CC1=NN(c2ccc(C(=O)O)c(N)c2)C(=O)C1	62	·	·
COc1ccc(CN2CCC(C(=O)Nc3ccc(Oc4cccnc4)cc3)CC2)cc1	58	·	·
O=C(/C=C/c1ccc(O)cc1)c1ccc(NC2=C(N3CCCCC3)C(=O)c3ccccc3C2=O)cc1	76	·	·
CCc1ccccc1NC(=O)COC(=O)c1cccs1	-104*	12	9
Cc1ccc(S(=O)(=O)NC2=C(N3CCN(c4ccccc4F)CC3)C(=O)c3ccccc3C2=O)cc1	76	·	·
COc1cc2c3nnc(-c4ccc(F)cc4)c-3cn(Cc3cccc(C)c3)c2cc1OC	53	·	·
COc1ccc(-c2noc(COc3ccc4ccccc4c3Br)n2)cc1OC	-136*	0	7
Cc1cccc(-c2cc3c(nn2)-c2ccccc2C3=O)c1	91	·	·
CC(=O)NC1N=C(C)N(c2ccccc2)C1=O (configuration not stated)	70	·	·
CCCCNc1c(-c2ccc(OC)c(SC(C)CC)c2)nc2cc(C)ccn12 (configuration not stated)	49	·	·
C#CCOCCOCCOCCNc1nc(N2CCN(C(=O)CCCCCCCCCCNC(=O)Cn3cc(CCCCCN)nn3)CC2)nc(N2CCN(C(=O)CCCCCCCCCCNC(=O)[C@@H](CCSC)n3cc(CCO)nn3)CC2)n1	72	·	·
Cc1[nH]cnc1CSCc1ccc(Cl)cc1	-426*	3	16
COc1ccc(C(c2c(C)[nH]n(-c3ccccc3)c2=O)c2c(C)[nH]n(-c3ccccc3)c2=O)cc1OC	97	·	·
Cc1c(C(=O)OCC(=O)Nc2c(C)n(C)n(-c3ccccc3)c2=O)cccc1[N+](=O)[O-]	-93*	5	12
Cc1ccc(NC(=S)Nc2cccc3cnccc23)c(C)c1	96	·	·
CCCC(C(=O)NC(C)(C)C)N(Cc1ccc(F)cc1)C(=O)c1snc(C(N)=O)c1N (configuration not stated)	-108*	14	15
O=C(Nc1ccccc1C(=O)Nc1cccnc1)c1ccccc1	-166*	9	14
C#CCOCCOCCOCCNc1nc(N2CCN(C(=O)[C@H]([C@@H](C)CC)n3cc([C@@H](N)Cc4ccc(O)cc4)nn3)CC2)nc(N2CCN(C(=O)[C@H](CCCCN)n3cc([C@@H](N)CO)nn3)CC2)n1	52	·	·
Cc1sc2ncnc(N3CCC(C(=O)Nc4ccc(Cl)c(Cl)c4)CC3)c2c1C	42	·	·
CCN(CC(=O)Nc1ccccc1OC)C(=O)CN1C(=O)NC(C)(c2ccccc2)C1=O (configuration not stated)	49	·	·
CCOC(=O)c1c(NC(=O)CN2CCN(C(=O)c3ccco3)CC2)sc2c1CCCC2	48	·	·
COc1ccc(C[C@H]2CN3C(=NC[C@@H]3C(C)C)N2CCNC(=O)c2ccc(C)c(Br)c2)cc1	47	·	·
O=C(CC1Nc2cccc3cccc(c23)NC1=O)Nc1ccc(F)cc1 (configuration not stated)	96	·	·
SMILES	Apaf1 activ	Rh110 act interf	Apaf-1 act conf2
Cc1cc(C)n2nc(N)c(N=Nc3ccccc3)c2n1	-4	·	·
C#CCOCCOCCOCCNc1nc(N2CCN(C(=O)CCCCCCCCCCNC(=O)[C@H]([C@@H](C)CC)n3cc(CCCCN=C(N)N)nn3)CC2)nc(N2CCN(C(=O)CCCCCCCCCCNC(=O)[C@H](CCCN=C(N)N)n3cc(C[C@@H](C)CC)nn3)CC2)n1	46	·	·
Cc1[nH]n(-c2ccccc2)c(=O)c1C(=O)c1ccccc1	61	·	·
Cc1ccc(C(=O)NC(=S)NNC(=O)c2cccc([N+](=O)[O-])c2)cc1	-116*	11	20
COc1ccc(NC(=O)c2c[nH]n3c(=O)cc(C4CCN(C(=O)OC(C)(C)C)CC4)nc23)cc1Cl	42	·	·
N#Cc1cccc(S(=O)(=O)N2CCN(c3ccnc4cc(Cl)ccc34)CC2)c1	-135*	3	9
C#CCOCCOCCOCCNc1nc(N2CCN(C(=O)C([C@@H](C)O)n3cc([C@@H](N)CCCCN)nn3)CC2)nc(N2CCN(C(=O)[C@H](CO)n3cc([C@@H](N)C(C)C)nn3)CC2)n1 (some centres not stated)	53	·	·
COc1ccccc1N1CCN(CC(O)COc2cccc3ccccc23)CC1 (configuration not stated)	17	·	·
O=C1Nc2ccc(S(=O)(=O)NCc3ccco3)c3cccc1c23	49	·	·
COc1ccc(S(=O)(=O)N2CCN(c3ccc4nnc(-c5ccccc5)n4n3)CC2)cc1	65	·	·
COc1ccc(-c2nn(-c3ccccc3)cc2/C=C(\C#N)C(N)=O)cc1[N+](=O)[O-]	-53*	-1	-29
Cc1nc2ccc(Cl)cc2c(-c2ccccc2Cl)c1CC(=O)O	-42*	-5	17
CCCCCCNC(=O)N[C@@H](C(=O)NCCC[C@H]1CN2C(=NC[C@@H]2Cc2ccccc2)N1CCc1cccc(OC)c1)C(C)C	54	·	·
NC(N)=N/N=C/c1ccc(OCc2ccccc2)c(OCc2ccccc2)c1	61	·	·
Cc1cc(C(=O)NC(=S)Nc2cccc(C(=O)O)c2C)ccc1[N+](=O)[O-]	-54*	0	11
Nc1c(C(=O)NCc2ccco2)c2nc3ccccc3nc2n1CCc1ccccc1F	61	·	·
